Consider 19 molecules from ChEMBL document CHEMBL1157776, “Synthesis, topoisomerase I and II inhibitory activity, cytotoxicity, and structure-activity relationship study of hydroxylated 2,4-diphenyl-6-aryl pyridines” (Bioorg Med Chem, 2010).

The test system of one assay is MDA-MB-231. The assay can be described thus: Cytotoxicity against human MDA-MB-231 cells after 2 days by automatic ELISA reader system. Format: functional, cell-based. The conditions noted are these: MDA-MB-231, 48 h. The procedure, abridged:
(§1)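 Cells seeded at 2–4 × 10⁴ per well and grown overnight in medium with 10% FBS, 5% CO₂, 37 °C. Compound added on day 2; on day 4 CCK-8 solution added and incubated a further 4 h. Absorbance read at 450 nm and fitted to a four-parameter logistic equation for IC₅₀.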

The test system of the next assay is HL-60. The assay is described as follows: Cytotoxicity against human HL60 cells after 2 days by automatic ELISA reader system. Format: functional, cell-based. The conditions noted are these: HL-60, 48 h. Put shortly:
as §1

The subject of a further assay is HeLa. The assay can be described thus: Cytotoxicity against human HeLa cells after 2 days by automatic ELISA reader system. Format: functional, cell-based. The settings on record: 48 h. The procedure, abridged:
as §1

The test system of another assay is DU-145. The assay can be described thus: Cytotoxicity against human DU145 cells after 2 days by automatic ELISA reader system. The conditions noted are these: DU-145, 48 h. Format: functional, cell-based. The procedure, abridged: as §1
The target of assay [1] is DNA topoisomerase 2-alpha (Homo sapiens) (UniProt P11388). The assay is described as follows: Inhibition of human recombinant TOP2A-mediated relaxation of supercoiled Escherichia coli pBR322 DNA at 20 uM after 30 mins by transillumination. The procedure, abridged: (§2)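 200 ng supercoiled pBR322 with topo II, ± compound, 30 °C for 30 min. Buffer was 10 mM Tris–HCl pH 7.9, 50 mM NaCl, 5 mM MgCl₂, 1 mM EDTA, 1 mM ATP, BSA. Stopped with 7 mM EDTA, then 1% agarose gel in TAE at 25 V for 4 h. Ethidium bromide stain, UV transillumination, supercoiled DNA quantitated.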

Assay [2] shares this target. The assay is described as follows: Inhibition of human recombinant TOP2A-mediated relaxation of supercoiled Escherichia coli pBR322 DNA at 100 uM after 30 mins by transillumination. The procedure, abridged:
as §2

Assay [3] concerns the target T1, DNA topoisomerase 1 (Homo sapiens) (UniProt P11387).
T1 sequence (whole entry): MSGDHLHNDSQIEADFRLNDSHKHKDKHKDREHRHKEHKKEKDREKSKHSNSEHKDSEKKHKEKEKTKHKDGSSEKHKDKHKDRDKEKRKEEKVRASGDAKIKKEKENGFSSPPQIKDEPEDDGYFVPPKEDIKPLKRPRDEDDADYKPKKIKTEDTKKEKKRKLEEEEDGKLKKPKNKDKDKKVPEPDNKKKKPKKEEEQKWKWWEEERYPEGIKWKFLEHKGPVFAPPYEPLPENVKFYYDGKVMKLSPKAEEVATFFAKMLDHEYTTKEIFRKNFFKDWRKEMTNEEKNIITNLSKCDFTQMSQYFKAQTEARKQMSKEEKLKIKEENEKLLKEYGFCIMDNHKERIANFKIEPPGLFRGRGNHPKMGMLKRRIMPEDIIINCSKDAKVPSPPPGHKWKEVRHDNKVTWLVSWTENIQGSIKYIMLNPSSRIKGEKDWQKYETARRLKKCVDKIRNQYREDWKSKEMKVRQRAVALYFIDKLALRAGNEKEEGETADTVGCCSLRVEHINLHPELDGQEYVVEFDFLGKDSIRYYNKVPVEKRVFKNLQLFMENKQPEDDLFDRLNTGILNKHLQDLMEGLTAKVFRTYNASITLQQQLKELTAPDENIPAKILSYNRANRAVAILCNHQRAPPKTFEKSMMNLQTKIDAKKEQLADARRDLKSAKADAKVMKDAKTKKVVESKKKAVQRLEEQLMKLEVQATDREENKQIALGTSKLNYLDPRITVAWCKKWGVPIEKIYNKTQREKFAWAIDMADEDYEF
The assay is described as follows: Inhibition of human recombinant TOP1-mediated relaxation of supercoiled Escherichia coli pBR322 DNA at 20 uM after 30 mins by transillumination. Put shortly:
(§3)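 Relaxation assay: 100 ng supercoiled pBR322 with 0.4 units recombinant human topo I, ± compound (DMSO stocks 20 mM), 37 °C, 30 min. Buffer was 10 mM Tris–HCl pH 7.9, 150 mM NaCl, 0.1% BSA, 1 mM spermidine, 5% glycerol. Stopped with sarcosyl/bromophenol blue/glycerol, then 1% agarose gel in TAE at 15 V for 7 h. Ethidium bromide stain, UV transillumination, bands quantitated by densitometry.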

The test system of another assay is HCT-15. The assay can be described thus: Cytotoxicity against human HCT15 cells after 2 days by automatic ELISA reader system. Format: functional, cell-based. The conditions noted are these: HCT-15, 48 h. Put shortly:
as §1

Assay [4] deals with T1, DNA topoisomerase 1 (Homo sapiens). The assay is described as follows: Inhibition of human recombinant TOP1-mediated relaxation of supercoiled Escherichia coli pBR322 DNA at 100 uM after 30 mins by transillumination. Put shortly: as §3

Counter-ions that a name gives are not always drawn.

Sequence of DNA topoisomerase 2-alpha (Homo sapiens) (P11388 whole entry): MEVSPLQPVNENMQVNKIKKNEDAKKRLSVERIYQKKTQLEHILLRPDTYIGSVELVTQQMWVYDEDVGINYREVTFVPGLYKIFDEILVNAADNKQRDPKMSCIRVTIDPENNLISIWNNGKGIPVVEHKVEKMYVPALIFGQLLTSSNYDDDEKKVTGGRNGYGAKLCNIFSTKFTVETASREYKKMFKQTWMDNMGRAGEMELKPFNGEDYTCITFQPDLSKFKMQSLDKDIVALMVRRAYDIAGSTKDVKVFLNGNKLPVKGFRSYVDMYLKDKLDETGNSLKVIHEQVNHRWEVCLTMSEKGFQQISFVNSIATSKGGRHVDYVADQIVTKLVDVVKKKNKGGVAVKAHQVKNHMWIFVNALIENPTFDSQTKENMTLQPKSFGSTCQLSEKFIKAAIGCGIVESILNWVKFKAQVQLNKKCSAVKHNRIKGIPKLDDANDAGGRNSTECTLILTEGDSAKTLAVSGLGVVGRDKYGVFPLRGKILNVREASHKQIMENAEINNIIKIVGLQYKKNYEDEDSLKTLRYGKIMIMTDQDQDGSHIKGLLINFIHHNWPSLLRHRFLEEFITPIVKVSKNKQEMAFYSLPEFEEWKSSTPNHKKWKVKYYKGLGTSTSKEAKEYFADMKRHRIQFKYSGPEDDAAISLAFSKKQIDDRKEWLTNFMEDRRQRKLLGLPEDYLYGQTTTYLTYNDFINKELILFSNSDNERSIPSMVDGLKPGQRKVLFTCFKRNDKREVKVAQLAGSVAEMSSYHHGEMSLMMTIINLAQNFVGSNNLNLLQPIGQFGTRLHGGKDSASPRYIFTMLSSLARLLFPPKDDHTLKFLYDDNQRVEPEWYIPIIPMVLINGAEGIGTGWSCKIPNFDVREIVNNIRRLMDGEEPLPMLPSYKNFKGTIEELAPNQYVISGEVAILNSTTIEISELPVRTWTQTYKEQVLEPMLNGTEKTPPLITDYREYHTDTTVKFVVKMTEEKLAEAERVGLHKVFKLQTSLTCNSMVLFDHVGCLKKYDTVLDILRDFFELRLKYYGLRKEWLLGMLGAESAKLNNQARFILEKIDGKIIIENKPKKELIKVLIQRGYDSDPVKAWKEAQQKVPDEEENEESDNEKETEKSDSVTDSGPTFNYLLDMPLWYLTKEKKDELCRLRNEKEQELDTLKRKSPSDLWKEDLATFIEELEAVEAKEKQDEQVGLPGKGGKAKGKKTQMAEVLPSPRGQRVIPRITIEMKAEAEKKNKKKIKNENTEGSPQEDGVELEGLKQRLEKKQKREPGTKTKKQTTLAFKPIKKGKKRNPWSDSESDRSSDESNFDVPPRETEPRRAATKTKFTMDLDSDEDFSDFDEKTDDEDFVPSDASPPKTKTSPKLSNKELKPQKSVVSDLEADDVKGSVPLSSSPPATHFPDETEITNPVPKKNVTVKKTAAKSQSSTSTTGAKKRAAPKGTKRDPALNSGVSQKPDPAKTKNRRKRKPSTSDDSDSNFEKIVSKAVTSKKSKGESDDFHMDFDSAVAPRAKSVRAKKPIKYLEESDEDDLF

By IC50 is commonly meant the point on the concentration scale where inhibition reaches its midpoint. A word on the inhibition: it is the change of the read-out against control, counted positive when it falls. For `COc1cc([C@@H]2c3cc4c(cc3[C@@H](O[C@@H]3O[C@@H]5CO[C@@H](C)O[C@H]5[C@H](O)[C@H]3O)[C@H]3COC(=O)[C@H]23)OCO4)cc(OC)c1O` [ETOPOSIDE], the half-inhibitory concentration (IC50) in the assay with MDA-MB-231 came out at 0.7 µM; in the assay on HL-60, 1 µM; in the assay on HeLa, 1.4 µM; in the assay on DU-145, 0.5 µM. Further, the inhibition in [1] came out at 30.4%.

Consider `Oc1cccc(-c2cc(-c3ccccc3)cc(-c3ccncc3)n2)c1`, for which the inhibition was 3.1% in [2], 25.4% in assay [3], 70.4% in assay [4] and 1.8% in [1]. In addition, the IC50 in the assay with MDA-MB-231 was 10.4 µM; in the assay with HL-60 it was 23.9 µM; in the assay with HeLa it was 28.1 µM; in the assay on HCT-15, 27.4 µM; in the assay on DU-145 it was 19.2 µM.

Take `Oc1cccc(-c2cc(-c3ccccc3)cc(-c3ccsc3)n2)c1`: the inhibition in assay [2] was found to be 51.8%; in [3], 6.8%; in assay [4] it was 75.8%; in assay [1] it was 37.2%. The IC50 with MDA-MB-231 worked out at 12.1 µM; in the assay on HL-60 it was 10.3 µM; in the assay on HeLa, 13.8 µM; in the assay on HCT-15, 7.66 µM; in the assay with DU-145, 11.7 µM.

`Oc1ccc(-c2cc(-c3ccccc3)cc(-c3ccc(O)cc3)n2)cc1`: the inhibition is 76.8% in assay [2], 0.3% in assay [4] and 33.7% in assay [1]. For the same molecule, the IC50 is 6.7 µM in the assay with MDA-MB-231; 5.7 µM in the assay with HL-60; 3.3 µM with HeLa; 3 µM in the assay on HCT-15; 22 µM in the assay on DU-145.

For `Oc1cccc(-c2cc(-c3ccccc3)cc(-c3cccs3)n2)c1`, the inhibition in assay [2] is 53.8%; in [3], 5.8%; in [4], 51.2%; in [1] it was 43.5%. Also, the IC50 in the assay on MDA-MB-231 amounted to 18.1 µM; in the assay on HL-60, 14.1 µM; in the assay on HeLa, 17 µM; in the assay with HCT-15 it was 10.8 µM; in the assay with DU-145, 18.9 µM.

With `COc1cccc2c1C(=O)c1c(O)c3c(c(O)c1C2=O)C[C@@](O)(C(=O)CO)C[C@@H]3O[C@H]1C[C@H](N)[C@H](O)[C@H](C)O1` [DOXORUBICIN HYDROCHLORIDE], the half-maximal inhibitory concentration (IC50) with MDA-MB-231 was 0.4 µM; in the assay on HL-60 it was 0.7 µM; with HCT-15, 1.2 µM; with DU-145, 1 µM.

Regarding `Oc1ccc(-c2cc(-c3ccccc3)cc(-c3ccco3)n2)cc1`, the inhibition in assay [2] was 35.2%; in assay [4], 18.6%; in [1], 10.2%. Moreover, the half-inhibitory concentration (IC50) turned out to be 1.4 µM in the assay on MDA-MB-231; 3.3 µM in the assay with HL-60; 10.9 µM with HeLa; 3.5 µM in the assay on HCT-15; 3.2 µM in the assay on DU-145.

As to `Oc1cccc(-c2cc(-c3ccccc3)nc(-c3ccccc3)c2)c1`, the inhibition in assay [2] is 68.2%; in [3], 0%; in assay [4], 11.5%; in assay [1] it was 32%. For the same molecule, the half-inhibitory concentration (IC50) is 19.5 µM in the assay with MDA-MB-231; 13.5 µM in the assay on HL-60; 15.1 µM with HeLa; 17.9 µM with HCT-15; 17.9 µM in the assay with DU-145.

For the molecule `Oc1ccc(-c2cc(-c3ccccc3)cc(-c3cccs3)n2)cc1`, the values for the inhibition in assay [2], in assay [4] and in [1] were 35.4%, 4.9% and 1.3%, respectively. Besides, the IC50 with MDA-MB-231 worked out at 2.4 µM; in the assay with HL-60 it was 1.7 µM; in the assay with HeLa it was 1.7 µM; with HCT-15, 12.5 µM; in the assay with DU-145 it was 3.7 µM.

Regarding `Oc1cccc(-c2cc(-c3ccccc3)nc(-c3cccs3)c2)c1`, the inhibition in [2] turned out to be 57.5%; in assay [3], 2%; in [4], 9.1%; in assay [1], 34.7%. The half-maximal inhibitory concentration (IC50) with MDA-MB-231 amounted to 17.7 µM; with HL-60 it was 18.9 µM; in the assay with HeLa, 15.3 µM; in the assay on HCT-15, 14.1 µM; with DU-145, 19.7 µM.

Consider `Oc1ccccc1-c1cc(-c2ccccc2)cc(-c2ccccc2O)n1`, for which the inhibition turned out to be 42.7% in assay [2], 0% in assay [4] and 12.1% in [1]. The concentration for half-maximal inhibition (IC50) is 37.3 µM with MDA-MB-231; 22.4 µM with HL-60; 14.8 µM in the assay on HeLa; greater than 50 µM with HCT-15; 8 µM with DU-145.

On to `Oc1cccc(-c2cc(-c3ccccc3)cc(-c3ccccc3)n2)c1`, for which the inhibition in assay [2] is 48.4%; in assay [3] it was 0%; in assay [4], 12.9%; in assay [1], 32%. The concentration for half-maximal inhibition (IC50) was determined as 19.3 µM with MDA-MB-231; 11.5 µM in the assay with HL-60; 16.1 µM with HeLa; 9.95 µM with HCT-15; 17.9 µM in the assay on DU-145.

For the molecule `Oc1ccc(-c2cc(-c3ccccc3)cc(-c3cccnc3)n2)cc1`, the inhibition stood at 18.6% in [2], 0.9% in [3] and 44% in assay [4]. Moreover, the half-inhibitory concentration (IC50) in the assay with MDA-MB-231 came out at 2.2 µM; in the assay on HL-60, 4.1 µM; in the assay with HeLa, 13.6 µM; with HCT-15 it was 15.1 µM; with DU-145 it was 8.4 µM.

With `Oc1ccccc1-c1cc(-c2ccccc2)nc(-c2ccco2)c1`, the inhibition was 31.2% in [2], 1.5% in [4] and 3.1% in assay [1]. For the same molecule, the half-maximal inhibitory concentration (IC50) in the assay with MDA-MB-231 is 4.6 µM; with HL-60, 1.9 µM; with HeLa, 9.7 µM; in the assay on HCT-15, 2.5 µM; with DU-145, 4.9 µM.

For the molecule `CC[C@@]1(O)C(=O)OCc2c1cc1n(c2=O)Cc2cc3ccccc3nc2-1` [CAMPTOTHECIN], the 50% inhibitory concentration (IC50) in the assay on MDA-MB-231 was determined as 0.3 µM; in the assay on HL-60 it was 0.1 µM; in the assay on HeLa, 0.4 µM; in the assay on HCT-15, 0.5 µM; with DU-145, 0.4 µM.

Regarding `Oc1ccc(-c2cc(-c3ccccc3)nc(-c3ccncc3)c2)cc1`, the inhibition is 8.4% in assay [2], 5.8% in assay [3] and 57.5% in assay [4]. The concentration for half-maximal inhibition (IC50) worked out at 2.1 µM with MDA-MB-231; 1.4 µM in the assay with HL-60; 1.6 µM in the assay on HeLa; 11.7 µM with HCT-15; 2.2 µM in the assay on DU-145.

In the case of `Oc1ccc(-c2cc(-c3ccccc3)cc(-c3ccsc3)n2)cc1`, the inhibition in assay [2] came out at 38.3%; in [4], 20.4%; in assay [1], 8.3%. Besides, the IC50 in the assay on MDA-MB-231 was 5.7 µM; in the assay on HL-60 it was 3.6 µM; with HeLa, 17.3 µM; with HCT-15 it was 1.1 µM; in the assay with DU-145, 8.5 µM.

Turning to `Oc1ccc(-c2cc(-c3ccccc3)nc(-c3ccco3)c2)cc1`, the inhibition in assay [2] came to 30.2%; in assay [4] it was 5%; in [1], 10.3%. Further, the concentration for half-maximal inhibition (IC50) in the assay with MDA-MB-231 worked out at 1 µM; with HL-60, 13.7 µM; with HeLa it was 4.5 µM; with HCT-15, 5.1 µM; with DU-145, 8.6 µM.

`Oc1ccc(-c2cc(-c3ccccc3)cc(-c3ccccc3)n2)cc1`: the inhibition in assay [2] was 27.6%; in assay [3], 43.6%; in [4], 52.9%. Moreover, the IC50 with MDA-MB-231 stood at 1.3 µM; in the assay with HL-60 it was 1.4 µM; in the assay with HeLa, 1.7 µM; in the assay on HCT-15 it was 3.7 µM; in the assay on DU-145, 3 µM.
